The list is not random: actives were taken first. Their share in the collection is about 2.3%.
JNK3 blocker = inhibitors of human JNK3 kinase; P53779; purified JNK3 kinase activity, HTS; inhibition, % at 8 µM; hit rate 0.61% among 60,000; in the data active = inhibition above about 17%;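 also: 0% = DMSO and 100% = reference inhibitor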
Target sequence (P53779 whole entry, looked up): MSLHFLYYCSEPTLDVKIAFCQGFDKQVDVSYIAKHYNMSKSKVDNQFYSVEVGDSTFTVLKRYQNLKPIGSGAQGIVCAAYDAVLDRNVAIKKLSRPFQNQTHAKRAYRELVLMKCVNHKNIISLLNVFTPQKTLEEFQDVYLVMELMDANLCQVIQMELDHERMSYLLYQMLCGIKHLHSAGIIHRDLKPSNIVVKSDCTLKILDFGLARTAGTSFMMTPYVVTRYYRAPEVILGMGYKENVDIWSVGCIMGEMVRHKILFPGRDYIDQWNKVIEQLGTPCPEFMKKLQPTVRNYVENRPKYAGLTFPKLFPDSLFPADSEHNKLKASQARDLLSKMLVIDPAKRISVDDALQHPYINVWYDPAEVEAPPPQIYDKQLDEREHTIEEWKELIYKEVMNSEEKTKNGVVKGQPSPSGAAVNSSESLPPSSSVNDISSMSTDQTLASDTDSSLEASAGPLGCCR
RORA act = activates the human nuclear receptor RORA; CHO-K1 Gal4-RORA LBD luciferase reporter, luminescence; percent increase over mock-subtracted basal signal; activation, % at 10 µM; hit rate 1.5% among 65,000;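 active = activation above the mean of all tested compounds plus 3 SD, cut at about 49% in these data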;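 also: 0% = DMSO-treated RORA cells and 100% = added signal equal to DMSO minus mock-transfected cells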
SF1 activator = activates the human nuclear receptor SF-1; Q13285; CHO-K1 Gal4-SF-1 LBD luciferase reporter; % increase over DMSO SF-1-specific signal; activation, % at 10 µM; hit rate 1.9% among 65,000;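 active = activation above the mean activation of all tested compounds plus 3 SD, cut at about 50% in these data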
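Assay system: CHO-K1 cells co-transfected with Gal4 DBD–human SF-1 LBD, 5xGal4 luciferase reporter / Input: 4,000 cells per well / Incubation: 20 h compound exposure at 37 °C after 1 h cell settling / Detection: SteadyLite luciferase luminescence / Control set: DMSO negative control and −SF1 background wells / Replication: one test per compound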
Calb biofilm kill = kills Candida albicans biofilms; C. albicans biofilm + clotrimazole, Alamar Blue; AID 834; hit rate 0.14% among 85,000; inhibition, % at 6 µM;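 active = inhibition above 20%; inactive = inhibition below 20%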;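 also: preformed 24 hr biofilms exposed to compound for 48 hr; 0% = biofilm without compound and 100% = blank killed by clotrimazole plus chlorhexidine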
An asterisk follows results filed as active; x = no result given.

SMILES	JNK3 blocker	RORA act	SF1 activator	Calb biofilm kill
O=C(Nc1ccc2c(c1)OCO2)c1cnn2cccnc12	-2	61*	70*	7
COc1ccc(OCc2ccc(C(=O)O)cc2)cc1	1	17	64*	3
Cc1ccc(NC(=O)c2ocnc2C)cc1Cl	x	61*	72*	8
Cc1cc(C)n(-c2ccc(C(=O)NCc3ccc4c(c3)OCO4)cc2)n1	5	-8	-6	9
CC(C)N1CC(O)=C(c2nc3ccccc3[nH]2)C1=N	-15	50*	30	6
CCC(=O)Nc1cccc(-c2nnc(SCC(=O)c3ccccc3)n2C)c1	2	61*	44	-8
CC(C)(C)NC(=O)Nc1ccc2nccnc2c1	8	90*	49	7
CCOC(=O)COc1ccc(Br)cc1C1NC(=O)NC(C)=C1C(=O)NCc1ccccc1 (stereo not given)	x	x	x	2
CCOC(=O)C(CC)n1nc(C)n2c(cc3occc32)c1=O (stereo not given)	x	x	x	5
Cc1c(C2Nc3ccccc3NC3=C2C(=O)CC(C)(C)C3)cnn1C (stereo not given)	-4	9	-6	5
CCOc1cc(C(=O)Nc2ccc3c(c2)OCO3)ccc1OC(F)F	0	21	15	1
COc1ccc(C(=O)Nc2nc3ccccc3[nH]2)cc1OC	5	18	50*	7
COc1ccc(C(c2nnnn2Cc2cccs2)N2CCN(c3ccc(F)cc3)CC2)cc1OC (stereo not given)	0	10	38	4
COCCn1c(COc2ccc(C)cc2)nc2ccccc21	-4	40	50*	6
COc1nnc(-c2ccc(N3CCCCC3)c(NC(C)=O)c2)c2ccccc12	x	x	x	7
Cc1ccc(-c2noc(COc3ccccc3C)n2)cc1	2	12	2	9
Cc1cc(N)n(-c2ncnc3scc(-c4ccc(Cl)cc4)c23)n1	x	x	x	10
O=C(NCC1CCCO1)c1coc2nc3ccccc3nc12 (stereo not given)	3	3	57*	x
COc1ccc2c(c1)Cc1sc(NC(C)=O)nc1-2	-11	42	77*	8
COc1ccc(NC2CS(=O)(=O)CC2NCc2ccccc2)cc1 (stereo not given)	x	x	x	8
COc1ccc(C(=O)n2c(-c3ccco3)nc3ccccc32)cc1	-2	65*	-7	1
CCCCCCCCCCOC(=O)c1csc2nnsc12	x	x	x	9
CC(NC(=O)c1ccccc1)C(c1cccs1)N1CCOCC1 (stereo not given)	x	x	x	3
CCC(C)C(NC(C)=O)C(=O)NC(=O)NC(c1ccccc1)c1ccccc1 (stereo not given)	x	x	x	-3
COc1ccccc1CC(=O)Nc1ccc(-c2noc(COc3ccc(Br)cc3)n2)cc1	x	x	x	0
SMILES	JNK3 blocker	RORA act	SF1 activator	Calb biofilm kill
Fc1cccc(F)c1CSc1nc2ccccc2[nH]1	x	x	x	4
COc1cc(C(=O)OCC(=O)c2cc(C)n(C)c2C)cc(OC)c1OC	0	36	52*	-2
O=C(Nc1ccccc1)N1CCC(c2ccccc2)C1 (stereo not given)	3	44	68*	4
Cn1c(-n2c(CCN3C(=O)c4ccccc4C3=O)nc3ccccc3c2=O)nc2ccccc21	7	57*	16	-1
CCC(=O)Nc1cccc(-c2nnc(SCC(=O)NCc3ccco3)n2C)c1	5	-2	-11	x
O=C(Nc1ccccc1-c1nc2ccccc2o1)c1ccc2c(c1)OCCO2	5	-8	-3	-1
CCC(CO)Nc1ncnc2c1cnn2-c1ccc(OC)cc1 (stereo not given)	-9	61*	101*	2
COC(=O)c1cn(NC(=O)c2cccc(F)c2)c(=O)c2ccccc12	x	x	x	60*
O=C(N=C1SCC(=O)N1c1ccccc1Cl)c1ccco1	3	62*	55*	10
Cc1nc2ccc(NC(=O)c3ccc(Cl)c(NC(=O)c4cccs4)c3)cc2s1	x	x	x	4
CCOC(=O)c1oc2cc(O)c(CC)cc2c(=O)c1-c1ccc2c(c1)OCCO2	-2	11	-9	1
CCOC(=O)C1CCN(S(=O)(=O)C(F)(F)c2nc3ccccc3s2)CC1	x	71*	32	3
Cc1occc1C(=O)Nc1ccc2c(c1)OCO2	-1	18	53*	-4
Cc1ccc2nc(SCC(=O)N3CCOCC3)[nH]c2c1	x	x	x	2
CC(=O)c1c(C)[nH]c(C(=O)Nc2ccc3c(c2)OCCO3)c1C	6	9	61*	4
CCn1cc(C(=O)NCc2ccc3c(c2)OCO3)c(=O)c2cc(F)c(N3CCN(C(=O)c4ccco4)CC3)cc21	x	x	x	8
O=C(c1ccccc1)N1CCN(c2ncnc3sc4c(c23)CCC4)CC1	x	x	x	4
CCOC(=O)c1c(-c2ccccc2)[nH]c2ccc(O)cc12	42*	-5	23	0
COCCNC(=O)c1csc2c1CCCC2	5	14	10	9
O=C(NCCN1CCOCC1)c1noc2c1CCc1ccccc1-2	0	77*	41	7
CC1CCc2c(sc(NC(=O)CSc3ncnc4c3cnn4-c3ccccc3Cl)c2C#N)C1 (stereo not given)	x	x	x	2
